Columns and labels:
[1] = biological target: T1, Neuronal acetylcholine receptor; alpha3/beta4 (Homo sapiens, UniProt P30926+P32297); experiment: Agonist activity at human alpha3beta4 nAChR expressed in human SH-SY5Y cells assessed as increase in calcium flux by FLIPR; format: functional, cell-based
[2] = biological target: T1, Neuronal acetylcholine receptor; alpha3/beta4; experiment: Agonist activity at human alpha3beta4 nAChR expressed in human SH-SY5Y cells assessed as increase in calcium flux by FLIPR relative to 10 uM nicotine; format: functional, cell-based
[3] = biological target: T2, Neuronal acetylcholine receptor; alpha4/beta2 (Homo sapiens, UniProt P17787+P43681); experiment: Agonist activity at human alpha4beta2 nAChR low sensitivity form expressed in human SH-EP1 cells assessed as increase in calcium flux by FLIPR; format: functional, cell-based
[4] = biological target: T2, Neuronal acetylcholine receptor; alpha4/beta2; experiment: Agonist activity at human alpha4beta2 nAChR low sensitivity form expressed in human SH-EP1 cells assessed as increase in calcium flux by FLIPR relative to 10 uM nicotine; format: functional, cell-based
[5] = biological target: T2, Neuronal acetylcholine receptor; alpha4/beta2; experiment: Agonist activity at human alpha4beta2 nAChR high sensitivity form expressed in human SH-EP1 cells assessed as increase in calcium flux by FLIPR; format: functional, cell-based
[6] = biological target: T2, Neuronal acetylcholine receptor; alpha4/beta2; experiment: Agonist activity at human alpha4beta2 nAChR high sensitivity form expressed in human SH-EP1 cells assessed as increase in calcium flux by FLIPR relative to 10 uM nicotine; format: functional, cell-based
[7] = biological target: T1, Neuronal acetylcholine receptor; alpha3/beta4; experiment: Displacement of [3H]epibatidine from human alpha3beta4 nAChR expressed in human SH-SY5Y cells; format: cell-based
Method in brief: (§1)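 Binding to membranes from the cell lines: homogenised in PBS pH 7.4, spun at 40000g for 20 min at 4 °C, then incubated 2 h on ice in PBS with competitor (0.001 nM to 100 μM) and radioligand. Filters washed in ice-cold PBS and counted by scintillation. IC50 from nonlinear regression; Ki by Cheng-Prusoff. Minimum of three assays, ± SEM.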

[8] = biological target: Neuronal acetylcholine receptor subunit alpha-7 (Homo sapiens, UniProt P36544); experiment: Displacement of [3H]epibatidine from human alpha7 nAChR expressed in human HEK/RIC3 cells; format: cell-based; method in brief: as §1
[9] = biological target: T2, Neuronal acetylcholine receptor; alpha4/beta2; experiment: Displacement of [3H]nicotine from human alpha4beta2 nAChR expressed in human SH-EP1 cells; format: cell-based; method in brief: as §1

Neuronal acetylcholine receptor subunit alpha-7, sequence (P36544 whole entry): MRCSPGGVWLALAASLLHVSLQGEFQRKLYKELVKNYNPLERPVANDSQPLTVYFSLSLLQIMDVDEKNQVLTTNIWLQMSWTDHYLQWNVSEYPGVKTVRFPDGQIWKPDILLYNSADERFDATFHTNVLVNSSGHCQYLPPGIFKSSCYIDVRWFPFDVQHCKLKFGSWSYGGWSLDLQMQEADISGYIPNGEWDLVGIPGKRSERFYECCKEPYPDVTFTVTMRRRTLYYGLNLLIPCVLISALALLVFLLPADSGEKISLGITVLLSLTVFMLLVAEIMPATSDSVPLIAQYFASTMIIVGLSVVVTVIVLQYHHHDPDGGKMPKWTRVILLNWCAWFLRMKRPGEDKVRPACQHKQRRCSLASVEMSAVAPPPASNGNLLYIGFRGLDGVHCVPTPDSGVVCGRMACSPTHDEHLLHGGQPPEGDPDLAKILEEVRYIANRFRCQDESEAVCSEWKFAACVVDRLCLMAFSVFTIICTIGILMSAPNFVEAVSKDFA
T2 sequence (P17787 whole entry): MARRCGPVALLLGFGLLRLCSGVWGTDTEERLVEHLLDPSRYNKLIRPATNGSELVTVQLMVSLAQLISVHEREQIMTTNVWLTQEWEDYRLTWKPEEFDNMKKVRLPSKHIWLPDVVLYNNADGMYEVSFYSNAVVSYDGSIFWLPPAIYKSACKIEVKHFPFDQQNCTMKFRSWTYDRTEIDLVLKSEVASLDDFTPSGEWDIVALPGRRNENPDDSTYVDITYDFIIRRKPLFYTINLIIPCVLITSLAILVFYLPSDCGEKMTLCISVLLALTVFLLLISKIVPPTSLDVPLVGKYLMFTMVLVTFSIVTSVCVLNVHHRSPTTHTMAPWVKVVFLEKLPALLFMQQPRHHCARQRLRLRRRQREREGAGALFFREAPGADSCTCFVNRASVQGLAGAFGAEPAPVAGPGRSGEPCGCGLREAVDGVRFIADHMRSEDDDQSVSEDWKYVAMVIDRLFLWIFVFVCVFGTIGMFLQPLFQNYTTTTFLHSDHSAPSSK
T2 sequence (P43681 whole entry): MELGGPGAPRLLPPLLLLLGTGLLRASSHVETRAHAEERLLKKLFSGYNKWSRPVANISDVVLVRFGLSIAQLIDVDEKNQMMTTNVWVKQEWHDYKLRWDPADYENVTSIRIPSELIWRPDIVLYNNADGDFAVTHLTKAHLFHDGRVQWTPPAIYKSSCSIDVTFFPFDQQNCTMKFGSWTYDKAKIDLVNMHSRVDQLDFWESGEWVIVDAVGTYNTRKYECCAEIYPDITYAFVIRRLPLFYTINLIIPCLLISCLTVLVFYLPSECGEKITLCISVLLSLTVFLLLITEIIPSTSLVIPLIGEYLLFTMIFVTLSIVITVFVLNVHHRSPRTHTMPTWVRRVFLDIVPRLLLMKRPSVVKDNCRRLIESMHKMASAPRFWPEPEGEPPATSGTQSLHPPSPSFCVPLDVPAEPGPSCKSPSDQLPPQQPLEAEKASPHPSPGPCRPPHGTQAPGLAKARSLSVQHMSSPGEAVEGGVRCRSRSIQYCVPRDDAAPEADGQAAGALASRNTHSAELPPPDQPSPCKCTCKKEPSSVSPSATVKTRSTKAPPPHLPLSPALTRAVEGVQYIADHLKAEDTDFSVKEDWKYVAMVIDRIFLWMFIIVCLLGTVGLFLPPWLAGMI
T1 sequence (P30926 whole entry): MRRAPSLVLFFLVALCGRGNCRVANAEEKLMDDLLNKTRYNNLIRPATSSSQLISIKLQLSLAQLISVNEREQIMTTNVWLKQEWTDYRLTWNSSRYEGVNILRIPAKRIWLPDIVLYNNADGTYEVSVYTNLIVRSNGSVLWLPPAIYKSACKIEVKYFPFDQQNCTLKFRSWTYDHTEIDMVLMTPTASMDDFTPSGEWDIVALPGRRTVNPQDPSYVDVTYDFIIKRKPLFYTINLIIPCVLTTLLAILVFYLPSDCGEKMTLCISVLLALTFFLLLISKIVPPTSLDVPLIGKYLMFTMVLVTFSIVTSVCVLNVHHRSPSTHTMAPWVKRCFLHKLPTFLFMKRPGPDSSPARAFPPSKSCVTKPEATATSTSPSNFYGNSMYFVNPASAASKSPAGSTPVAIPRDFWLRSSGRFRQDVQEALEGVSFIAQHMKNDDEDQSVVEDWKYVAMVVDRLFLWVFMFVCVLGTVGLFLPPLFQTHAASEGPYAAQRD
T1 sequence (P32297 whole entry): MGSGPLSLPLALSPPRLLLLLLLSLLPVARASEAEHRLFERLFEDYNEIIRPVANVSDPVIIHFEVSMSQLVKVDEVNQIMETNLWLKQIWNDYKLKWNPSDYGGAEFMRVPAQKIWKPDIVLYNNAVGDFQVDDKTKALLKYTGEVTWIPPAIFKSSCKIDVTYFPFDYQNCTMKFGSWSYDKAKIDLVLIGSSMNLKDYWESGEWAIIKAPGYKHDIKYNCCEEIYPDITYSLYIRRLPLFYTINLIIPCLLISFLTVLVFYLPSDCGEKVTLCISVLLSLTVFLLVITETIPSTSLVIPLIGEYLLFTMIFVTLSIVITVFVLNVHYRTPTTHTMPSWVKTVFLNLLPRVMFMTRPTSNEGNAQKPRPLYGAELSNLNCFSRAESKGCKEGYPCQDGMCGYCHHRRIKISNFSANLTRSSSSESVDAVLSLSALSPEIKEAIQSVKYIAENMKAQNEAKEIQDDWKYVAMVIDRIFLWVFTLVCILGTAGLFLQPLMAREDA

Row | SMILES | EC50 [1] | %max [2] | EC50 [3] | %max [4] | EC50 [5] | %max [6] | Ki [7] | Ki [8] | Ki [9]
1 | COc1cncc(C2=CC3CNCC(C2)C3)c1 (configuration not stated) | 105 nM | 145% | 53 nM | 100% | 49 nM | 72% | 14.3 nM | 4.6 nM | 0.3 nM
2 | C1=C(c2cnccn2)CC2CNCC1C2 (configuration not stated) | – | – | – | – | – | – | 828 nM | 281 nM | 1.1 nM
3 | CN1CC2C=C(c3cncc(Cl)c3)CC(C2)C1 (configuration not stated) | – | – | – | – | – | – | 1830 nM | 8010 nM | 9.6 nM
4 | COc1ccc(Oc2cncc(C3=CC4CNCC(C3)C4)c2)cc1 (configuration not stated) | – | – | – | – | – | – | 27 nM | 23 nM | 1.4 nM
5 | FC(F)(F)c1cncc(C2=CC3CNCC(C2)C3)c1 (configuration not stated) | – | – | – | – | – | – | 79 nM | 641 nM | 0.7 nM
6 | COc1cc(C2=CC3CC(C2)CN(C)C3)cnc1Cl (configuration not stated) | – | – | – | – | – | – | 1430 nM | 7570 nM | 4.4 nM
7 | C1=C(c2ccc3nccnc3c2)CC2CNCC1C2 (configuration not stated) | – | – | – | – | – | – | 5740 nM | > 10000 nM | 85 nM
8 | C1=C(c2ccc(-c3ccccc3)nc2)CC2CNCC1C2 (configuration not stated) | 10900 nM | 17% | 9660 nM | 18% | > 10000 nM | 19% | 507 nM | 590 nM | 105 nM
9 | Clc1cncc(C2=CC3CNCC(C2)C3)c1 (configuration not stated) | – | – | – | – | – | – | 40 nM | 15 nM | 0.4 nM
10 | COc1cncc(C2=CC3CC(C2)CN(C)C3)c1 (configuration not stated) | 3640 nM | 27% | 5130 nM | 15% | 2660 nM | 19% | 596 nM | 605 nM | 0.6 nM
11 | C1=C(c2ccncc2)CC2CNCC1C2 (configuration not stated) | – | – | – | – | – | – | 459 nM | > 10000 nM | 56 nM
12 | C1=C(c2cncc(OCc3ccccc3)c2)CC2CNCC1C2 (configuration not stated) | – | – | – | – | – | – | 44 nM | 43.9 nM | 0.7 nM
13 | CN1CC2C=C(c3ccc(Cl)nc3)CC(C2)C1 (configuration not stated) | – | – | – | – | – | – | 986 nM | 6530 nM | 22 nM
14 | C1=C(c2cccnc2)CC2CNCC1C2 (racemic) | – | – | – | – | – | – | 12 nM | 4 nM | 0.2 nM
15 | COc1ccc(C2=CC3CNCC(C2)C3)cn1 (configuration not stated) | – | – | – | – | – | – | 328 nM | 1850 nM | 0.4 nM
16 | CN1CC2C=C(c3cncc(Oc4ccccc4)c3)CC(C2)C1 (configuration not stated) | 100 nM | 103% | > 10000 nM | 9.5% | 183 nM | 42% | 8.2 nM | 17 nM | 1.3 nM
17 | Fc1cncc(C2=C[C@H]3CNC[C@@H](C2)C3)c1 | 155 nM | 140% | 50 nM | 119% | 29 nM | 100% | 8.3 nM | 3.3 nM | 0.2 nM
18 | COc1cc(C2=CC3CNCC(C2)C3)cnc1Cl (configuration not stated) | – | – | – | – | – | – | 7 nM | 111 nM | 0.4 nM
19 | Clc1cccc(Oc2cncc(C3=CC4CNCC(C3)C4)c2)c1 (configuration not stated) | – | – | – | – | – | – | 22 nM | 13 nM | 1 nM
20 | C1=C(c2cncc(-c3ccccc3)c2)CC2CNCC1C2 (configuration not stated) | 181 nM | 61% | > 10000 nM | 5.3% | 85 nM | 33% | 17 nM | 3220 nM | 0.8 nM
21 | COc1ccccc1Oc1cncc(C2=CC3CNCC(C2)C3)c1 (configuration not stated) | – | – | – | – | – | – | 56 nM | 30 nM | 1 nM
22 | COc1ccc(C2=CC3CC(C2)CN(C)C3)cn1 (configuration not stated) | 1890 nM | 61% | > 10000 nM | 20% | 3460 nM | 91% | > 10000 nM | > 10000 nM | 797 nM
23 | C1=C(c2cncnc2)CC2CNCC1C2 (configuration not stated) | 198 nM | 147% | 162 nM | 145% | 240 nM | 116% | 58 nM | 19 nM | 0.2 nM

Reference: ChEMBL document CHEMBL2176949 (J Med Chem, 2012)
